Experimental data: ChEMBL document CHEMBL1123760, “Synthesis and oral antifungal activity of novel azolylpropanolones and related compounds” (1987)
In brackets after ≈: the same amount, converted by molar mass.

Columns and labels:
Assay type in all cases: functional
Candida albicans [1] = test: Minimum effective concentration for inhibition of pseudomycelium formation in Candida albicans; settings: Candida albicans; read-out: MEC
How it was run: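 C. albicans KE-2 (clinical isolate) at a final 1 × 10^6 yeast cells/mL in EMEM with 20% calf serum; compounds diluted by the same microtiter system as for MICs. After incubation, wells were Giemsa-stained (5% in phosphate buffer) and read by microscope. MEC is the lowest concentration preventing typical pseudomycelium formation.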

Candida albicans [2] = test: In vitro antifungal activity against Candida albicans; settings: Candida albicans; read-out: MIC
How it was run: (§1)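 Broth microdilution MIC in Sabouraud's glucose broth; final inocula 1 × 10^5 cells/mL (yeast) or 1 × 10^5 conidia/mL (mold and dermatophyte).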

Trichophyton benhamiae = test: In vitro antifungal activity against Trichophyton asteroides; settings: Trichophyton benhamiae; read-out: MIC; how it was run: as §1
Aspergillus fumigatus = test: In vitro antifungal activity against Aspergillus fumigatus; settings: Aspergillus fumigatus; read-out: MIC; how it was run: as §1

Row | MIC (Candida albicans [2]) | MIC (Trichophyton benhamiae) | MIC (Aspergillus fumigatus) | SMILES | minimal effective concentration (Candida albicans [1])
1 | > 100 µg/mL | 0.1 µg/mL (≈ 0.244 µM) | 50 µg/mL (≈ 122 µM) | O=S1O[C@H](c2ccccc2)[C@@](Cn2cncn2)(c2ccc(Cl)cc2Cl)O1 (some centres not stated) | 0.04 µg/mL
2 | 100 µg/mL (≈ 246 µM) | 0.2 µg/mL (≈ 0.491 µM) | 50 µg/mL (≈ 123 µM) | O=C1O[C@H](c2ccc(F)cc2)[C@@](Cn2ccnc2)(c2ccc(Cl)cc2Cl)O1 | 0.16 µg/mL
3 | > 100 µg/mL | 3.1 µg/mL (≈ 8.38 µM) | > 100 µg/mL | Cc1ccc([C@H]2OC(=O)O[C@]2(Cn2cncn2)c2ccccc2Cl)cc1 | 0.63 µg/mL
4 | > 100 µg/mL | 50 µg/mL (≈ 102 µM) | > 100 µg/mL | OC(Cc1ccc(Cl)cc1)(c1ccccc1)C(O)(Cn1cncn1)c1ccc(Cl)cc1Cl (configuration not stated) | 20 µg/mL
5 | > 100 µg/mL | 1.6 µg/mL (≈ 5.16 µM) | 50 µg/mL (≈ 161 µM) | CC(C)C(O)(Cn1cncn1)C(C)(O)c1ccc(Cl)cc1 (configuration not stated) | 5 µg/mL
6 | > 100 µg/mL | 0.1 µg/mL (≈ 0.225 µM) | > 100 µg/mL | O=S1O[C@H](c2ccc(Cl)cc2)[C@](Cn2cncn2)(c2ccc(Cl)cc2Cl)O1 (some centres not stated) | 0.02 µg/mL
7 | > 100 µg/mL | 0.1 µg/mL (≈ 0.244 µM) | > 100 µg/mL | O=S1O[C@H](c2ccccc2)[C@](Cn2cncn2)(c2ccc(Cl)cc2Cl)O1 (some centres not stated) | 0.08 µg/mL
8 | > 100 µg/mL | 50 µg/mL (≈ 138 µM) | > 100 µg/mL | OC(c1ccc(Cl)cc1)C(O)(Cn1ccnc1)c1ccc(Cl)cc1 (configuration not stated) | > 20 µg/mL
9 | 100 µg/mL (≈ 292 µM) | 0.1 µg/mL (≈ 0.292 µM) | 50 µg/mL (≈ 146 µM) | CCCCC(O)(Cn1cncn1)C(=O)c1ccc(Cl)cc1Cl (configuration not stated) | 0.31 µg/mL
10 | 100 µg/mL (≈ 281 µM) | 1.6 µg/mL (≈ 4.49 µM) | > 100 µg/mL | CCC[C@H]1OC(=O)O[C@]1(Cn1cncn1)c1ccc(Cl)cc1Cl | 0.16 µg/mL

Further lines, the compound ahead of its results:

Row | SMILES | MIC (Candida albicans [2]) | MIC (Trichophyton benhamiae) | MIC (Aspergillus fumigatus) | minimal effective concentration (Candida albicans [1])
11 | Cc1ccc([C@H]2OC(=O)O[C@]2(Cn2cncn2)c2ccc(C)cc2)cc1 | > 100 µg/mL | 3.1 µg/mL (≈ 8.87 µM) | > 100 µg/mL | 1.25 µg/mL
12 | COc1ccc(C(=O)C(O)(Cn2cnnc2)c2ccc(OC)cc2)cc1 (configuration not stated) | > 100 µg/mL | 50 µg/mL (≈ 141 µM) | > 100 µg/mL | 2.5 µg/mL
13 | CC(C)C(C)(O)C(O)(Cn1cncn1)c1ccccc1 (configuration not stated) | > 100 µg/mL | 6.3 µg/mL (≈ 22.9 µM) | > 100 µg/mL | 10 µg/mL
14 | CC(C)C(O)(Cn1cncn1)C(O)(c1ccc(Cl)cc1)c1ccc(Cl)cc1 (configuration not stated) | > 100 µg/mL | 6.3 µg/mL (≈ 15.5 µM) | > 100 µg/mL | > 20 µg/mL
15 | CCCC(O)C(O)(Cn1cncn1)c1ccc(Cl)cc1Cl (configuration not stated) | > 100 µg/mL | 0.1 µg/mL (≈ 0.303 µM) | 50 µg/mL (≈ 151 µM) | 0.04 µg/mL
16 | OC(c1cccc(Cl)c1)C(O)(Cn1cncn1)c1cccc(Cl)c1 (configuration not stated) | > 100 µg/mL | 3.1 µg/mL (≈ 8.51 µM) | > 100 µg/mL | > 20 µg/mL
17 | O=C(c1ccco1)C(O)(Cn1cncn1)c1ccco1 (configuration not stated) | > 100 µg/mL | 100 µg/mL (≈ 366 µM) | > 100 µg/mL | > 20 µg/mL
18 | CCCC(=O)C(O)(Cn1cncn1)c1ccccc1Cl (configuration not stated) | > 100 µg/mL | 0.8 µg/mL (≈ 2.72 µM) | 100 µg/mL (≈ 340 µM) | 0.04 µg/mL
19 | CC(C)C(O)C(O)(Cn1cncn1)c1ccc(Cl)cc1Cl (configuration not stated) | > 100 µg/mL | 0.1 µg/mL (≈ 0.303 µM) | 50 µg/mL (≈ 151 µM) | 0.04 µg/mL
20 | O=C(c1cccs1)C(O)(Cn1ccnc1)c1ccc(Cl)cc1 (configuration not stated) | > 100 µg/mL | 0.8 µg/mL (≈ 2.4 µM) | > 100 µg/mL | 5 µg/mL
21 | CC(O)(c1ccc(Cl)cc1)C(O)(Cn1ccnc1)c1ccc(Cl)cc1 (configuration not stated) | > 100 µg/mL | 0.8 µg/mL (≈ 2.12 µM) | > 100 µg/mL | 1.25 µg/mL
22 | Clc1ccc([C@@]2(Cn3cncn3)OCO[C@@H]2c2ccccc2)c(Cl)c1 | > 100 µg/mL | 0.2 µg/mL (≈ 0.532 µM) | 12.5 µg/mL (≈ 33.2 µM) | 0.08 µg/mL
23 | CC(O)(c1ccc(F)cc1)C(O)(Cn1ccnc1)c1ccc(Cl)cc1 (configuration not stated) | > 100 µg/mL | 0.4 µg/mL (≈ 1.11 µM) | > 100 µg/mL | 2.5 µg/mL
